Laboratory results: ChEMBL document CHEMBL5150051, “Identification and Characterization of a Novel Indoleamine 2,3-Dioxygenase 1 Protein Degrader for Glioblastoma” (J Med Chem, 2022)

Target: Protein cereblon/Indoleamine 2,3-dioxygenase 1 (Homo sapiens, UniProt P14902+Q96SW2)
Experiment: Protac activity at IDO1/CRBN in IFNgamma-stimulated human U87 cells assessed as IDO1 degradation at 10 uM measured after 24 hrs by Western blotting analysis relative to control
Format: cell-based
How it was run: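 U87 GBM cells primed with human IFNγ 50 ng/mL for 24 h, then exposed to PROTAC at 10 μM for 24 h. Lysates run on western blot; IDO1 bands quantified by densitometry and expressed as percent of normalized IDO1 protein level.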

Chain of Protein cereblon/Indoleamine 2,3-dioxygenase 1 (P14902 whole entry, looked up): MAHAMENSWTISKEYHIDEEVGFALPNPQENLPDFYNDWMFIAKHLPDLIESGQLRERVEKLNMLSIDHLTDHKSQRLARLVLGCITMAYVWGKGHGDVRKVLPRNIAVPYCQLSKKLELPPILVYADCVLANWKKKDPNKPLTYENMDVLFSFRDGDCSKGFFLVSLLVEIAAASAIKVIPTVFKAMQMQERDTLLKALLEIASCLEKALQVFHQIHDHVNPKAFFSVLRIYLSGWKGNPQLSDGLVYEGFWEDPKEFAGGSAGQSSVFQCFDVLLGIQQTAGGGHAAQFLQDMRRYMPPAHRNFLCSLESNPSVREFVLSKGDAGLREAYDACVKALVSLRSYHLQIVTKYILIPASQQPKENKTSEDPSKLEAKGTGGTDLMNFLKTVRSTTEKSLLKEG
Chain of Protein cereblon/Indoleamine 2,3-dioxygenase 1 (Q96SW2 whole entry, looked up): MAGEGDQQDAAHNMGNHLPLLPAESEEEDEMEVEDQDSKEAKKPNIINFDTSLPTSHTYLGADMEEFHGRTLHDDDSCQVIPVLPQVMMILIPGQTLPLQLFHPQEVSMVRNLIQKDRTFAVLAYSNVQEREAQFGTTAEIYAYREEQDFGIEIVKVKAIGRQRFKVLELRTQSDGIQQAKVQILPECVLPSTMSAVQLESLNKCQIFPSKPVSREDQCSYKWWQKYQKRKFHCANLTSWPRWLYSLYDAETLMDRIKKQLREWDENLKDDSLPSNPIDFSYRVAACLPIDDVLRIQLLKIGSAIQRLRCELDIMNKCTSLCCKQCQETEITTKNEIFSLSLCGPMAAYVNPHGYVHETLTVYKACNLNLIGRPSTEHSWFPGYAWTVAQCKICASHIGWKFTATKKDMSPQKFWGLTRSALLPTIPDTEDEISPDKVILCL

`C[C@@H](C(=O)Nc1ccc(Cl)c(OCCCCCCCCCOc2cccc3c2C(=O)N(C2CCC(=O)NC2=O)C3=O)c1)[C@H]1CC[C@@H](c2ccnc3ccc(F)cc32)CC1` (stereo partly specified) showed an Activity of 16%.

With `C[C@@H](C(=O)Nc1ccc(Cl)c(OCCOCCOCCOCCOCCOCCNc2cccc3c2C(=O)N(C2CCC(=O)NC2=O)C3=O)c1)[C@H]1CC[C@@H](c2ccnc3ccc(F)cc32)CC1` (stereo partly specified) the Activity was 0%.

With `C[C@@H](C(=O)Nc1ccc(OCCOCCOCCOCCNC(=O)COc2cccc3c2C(=O)N(C2CCC(=O)NC2=O)C3=O)cc1)[C@H]1CC[C@@H](c2ccnc3ccc(F)cc32)CC1` (stereo partly specified) the Activity was 0%.

`C[C@@H](C(=O)Nc1ccc(Cl)c(OCCOCCOc2cccc3c2C(=O)N(C2CCC(=O)NC2=O)C3=O)c1)[C@H]1CC[C@@H](c2ccnc3ccc(F)cc32)CC1` (stereo partly specified) gave an Activity of 6%.

In the case of `C[C@@H](C(=O)Nc1ccc(OCCOCCOc2cccc3c2C(=O)N(C2CCC(=O)NC2=O)C3=O)cc1)[C@H]1CC[C@@H](c2ccnc3ccc(F)cc32)CC1` (stereo partly specified), the Activity is reported as 18%.

`C[C@@H](C(=O)Nc1ccc(Cl)c(OCCOCCOCCNC(=O)COc2cccc3c2C(=O)N(C2CCC(=O)NC2=O)C3=O)c1)[C@H]1CC[C@@H](c2ccnc3ccc(F)cc32)CC1` (stereo partly specified) was tested, and the Activity was 40%.

Compound `C[C@@H](C(=O)Nc1ccc(OCCCCCCCCCCNc2cccc3c2C(=O)N(C2CCC(=O)NC2=O)C3=O)cc1)[C@H]1CC[C@@H](c2ccnc3ccc(F)cc32)CC1` (stereo partly specified) has an Activity of 0%.

For `C[C@@H](C(=O)Nc1ccc(OCCOCCOCCOc2cccc3c2C(=O)N(C2CCC(=O)NC2=O)C3=O)cc1)[C@H]1CC[C@@H](c2ccnc3ccc(F)cc32)CC1` (stereo partly specified), the Activity was 94%.

Compound `C[C@@H](C(=O)Nc1ccc(Cl)c(OCCOCCOCCOCCNc2cccc3c2C(=O)N(C2CCC(=O)NC2=O)C3=O)c1)[C@H]1CC[C@@H](c2ccnc3ccc(F)cc32)CC1` (stereo partly specified) has an Activity of 0%.

Work on `C[C@@H](C(=O)Nc1ccc(OC2CCN(C(=O)CCOCCNC(=O)COc3cccc4c3C(=O)N(C3CCC(=O)NC3=O)C4=O)CC2)cc1)[C@H]1CC[C@@H](c2ccnc3ccc(F)cc32)CC1` (stereo partly specified) yielded an Activity of 38%.

`C[C@@H](C(=O)Nc1ccc(OCCOCCNC(=O)COc2cccc3c2C(=O)N(C2CCC(=O)NC2=O)C3=O)cc1)[C@H]1CC[C@@H](c2ccnc3ccc(F)cc32)CC1` (stereo partly specified) showed an Activity of 48%.

Compound `C[C@@H](C(=O)Nc1ccc(Cl)c(OCCCNC(=O)COc2cccc3c2C(=O)N(C2CCC(=O)NC2=O)C3=O)c1)[C@H]1CC[C@@H](c2ccnc3ccc(F)cc32)CC1` (stereo partly specified) has an Activity of 67%.

`C[C@@H](C(=O)Nc1ccc(Cl)c(OCCCOc2cccc3c2C(=O)N(C2CCC(=O)NC2=O)C3=O)c1)[C@H]1CC[C@@H](c2ccnc3ccc(F)cc32)CC1` (stereo partly specified) was tested, and the Activity was 49%.

`C[C@@H](C(=O)Nc1ccc(OCCCCCCCNC(=O)COc2cccc3c2C(=O)N(C2CCC(=O)NC2=O)C3=O)cc1)[C@H]1CC[C@@H](c2ccnc3ccc(F)cc32)CC1` (stereo partly specified) gave an Activity of 0%.

`C[C@@H](C(=O)Nc1ccc(OCCOCCOCCOCCOc2cccc3c2C(=O)N(C2CCC(=O)NC2=O)C3=O)cc1)[C@H]1CC[C@@H](c2ccnc3ccc(F)cc32)CC1` (stereo partly specified) showed an Activity of 0%.

With `C[C@@H](C(=O)Nc1ccc(OC2CN(C(=O)CCOCCOCCOc3cccc4c3C(=O)N(C3CCC(=O)NC3=O)C4=O)C2)cc1)[C@H]1CC[C@@H](c2ccnc3ccc(F)cc32)CC1` (stereo partly specified) the Activity was 74%.

`C[C@@H](C(=O)Nc1ccc(OCCOCCOCCNc2cccc3c2C(=O)N(C2CCC(=O)NC2=O)C3=O)cc1)[C@H]1CC[C@@H](c2ccnc3ccc(F)cc32)CC1` (stereo partly specified) showed an Activity of 77%.

`C[C@@H](C(=O)Nc1ccc(OCCCCOc2cccc3c2C(=O)N(C2CCC(=O)NC2=O)C3=O)cc1)[C@H]1CC[C@@H](c2ccnc3ccc(F)cc32)CC1` (stereo partly specified) was tested, and the Activity was 0%.

`C[C@@H](C(=O)Nc1ccc(OC2CN(CCCOCCOCCNC(=O)COc3cccc4c3C(=O)N(C3CCC(=O)NC3=O)C4=O)C2)cc1)[C@H]1CC[C@@H](c2ccnc3ccc(F)cc32)CC1` (stereo partly specified) was tested, and the Activity was 0%.

Compound `C[C@@H](C(=O)Nc1ccc(OCCCCCCCCCCNC(=O)COc2cccc3c2C(=O)N(C2CCC(=O)NC2=O)C3=O)cc1)[C@H]1CC[C@@H](c2ccnc3ccc(F)cc32)CC1` (stereo partly specified) has an Activity of 0%.

For `C[C@@H](C(=O)Nc1ccc(OC2CCN(CCCOCCOc3cccc4c3C(=O)N(C3CCC(=O)NC3=O)C4=O)CC2)cc1)[C@H]1CC[C@@H](c2ccnc3ccc(F)cc32)CC1` (stereo partly specified), the Activity was 0%.

`C[C@@H](C(=O)Nc1ccc(OC2CCN(C(=O)CCOCCNc3cccc4c3C(=O)N(C3CCC(=O)NC3=O)C4=O)CC2)cc1)[C@H]1CC[C@@H](c2ccnc3ccc(F)cc32)CC1` (stereo partly specified) was tested, and the Activity was 33%.

`C[C@@H](C(=O)Nc1ccc(OCCOCCOCCOCCOCCOc2cccc3c2C(=O)N(C2CCC(=O)NC2=O)C3=O)cc1)[C@H]1CC[C@@H](c2ccnc3ccc(F)cc32)CC1` (stereo partly specified) showed an Activity of 0%.

`C[C@@H](C(=O)Nc1ccc(Cl)c(OCCCCCCNC(=O)COc2cccc3c2C(=O)N(C2CCC(=O)NC2=O)C3=O)c1)[C@H]1CC[C@@H](c2ccnc3ccc(F)cc32)CC1` (stereo partly specified) gave an Activity of 0%.

`C[C@@H](C(=O)Nc1ccc(OCCOCCNc2cccc3c2C(=O)N(C2CCC(=O)NC2=O)C3=O)cc1)[C@H]1CC[C@@H](c2ccnc3ccc(F)cc32)CC1` (stereo partly specified) was tested, and the Activity was 23%.

Compound `C[C@@H](C(=O)Nc1ccc(Cl)c(OCCOCCOCCOCCOCCNc2cccc3c2C(=O)N(C2CCC(=O)NC2=O)C3=O)c1)[C@H]1CC[C@@H](c2ccnc3ccc(F)cc32)CC1` (stereo partly specified) has an Activity of 0%.

`C[C@@H](C(=O)Nc1ccc(OCCOCCOCCOCCOCCOCCNc2cccc3c2C(=O)N(C2CCC(=O)NC2=O)C3=O)cc1)[C@H]1CC[C@@H](c2ccnc3ccc(F)cc32)CC1` (stereo partly specified) gave an Activity of 0%.

Compound `C[C@@H](C(=O)Nc1ccc(OC2CN(C(=O)CCOCCNC(=O)COc3cccc4c3C(=O)N(C3CCC(=O)NC3=O)C4=O)C2)cc1)[C@H]1CC[C@@H](c2ccnc3ccc(F)cc32)CC1` (stereo partly specified) has an Activity of 86%.

Work on `C[C@@H](C(=O)Nc1ccc(OCCOCCOCCOCCOCCNc2cccc3c2C(=O)N(C2CCC(=O)NC2=O)C3=O)cc1)[C@H]1CC[C@@H](c2ccnc3ccc(F)cc32)CC1` (stereo partly specified) yielded an Activity of 0%.

`C[C@@H](C(=O)Nc1ccc(Cl)c(OCCCCCCNc2cccc3c2C(=O)N(C2CCC(=O)NC2=O)C3=O)c1)[C@H]1CC[C@@H](c2ccnc3ccc(F)cc32)CC1` (stereo partly specified) was tested, and the Activity was 0%.

Compound `C[C@@H](C(=O)Nc1ccc(Cl)c(OCCOCCOCCOCCOCCNC(=O)COc2cccc3c2C(=O)N(C2CCC(=O)NC2=O)C3=O)c1)[C@H]1CC[C@@H](c2ccnc3ccc(F)cc32)CC1` (stereo partly specified) has an Activity of 0%.

For `C[C@@H](C(=O)Nc1ccc(Cl)c(OCCOCCOCCNc2cccc3c2C(=O)N(C2CCC(=O)NC2=O)C3=O)c1)[C@H]1CC[C@@H](c2ccnc3ccc(F)cc32)CC1` (stereo partly specified), the Activity was 71%.

`C[C@@H](C(=O)Nc1ccc(Cl)c(OCCOCCOCCOCCOCCOCCOc2cccc3c2C(=O)N(C2CCC(=O)NC2=O)C3=O)c1)[C@H]1CC[C@@H](c2ccnc3ccc(F)cc32)CC1` (stereo partly specified) showed an Activity of 0%.

`C[C@@H](C(=O)Nc1ccc(OC2CN(C(=O)CCOCCOCCNC(=O)COc3cccc4c3C(=O)N(C3CCC(=O)NC3=O)C4=O)C2)cc1)[C@H]1CC[C@@H](c2ccnc3ccc(F)cc32)CC1` (stereo partly specified) showed an Activity of 9%.

Compound `C[C@@H](C(=O)Nc1ccc(OCCOCCOCCOCCOCCOCCOc2cccc3c2C(=O)N(C2CCC(=O)NC2=O)C3=O)cc1)[C@H]1CC[C@@H](c2ccnc3ccc(F)cc32)CC1` (stereo partly specified) has an Activity of 0%.

Compound `C[C@@H](C(=O)Nc1ccc(OCCCCNC(=O)COc2cccc3c2C(=O)N(C2CCC(=O)NC2=O)C3=O)cc1)[C@H]1CC[C@@H](c2ccnc3ccc(F)cc32)CC1` (stereo partly specified) has an Activity of 10%.

In the case of `C[C@@H](C(=O)Nc1ccc(OCCOCCOCCOCCNc2cccc3c2C(=O)N(C2CCC(=O)NC2=O)C3=O)cc1)[C@H]1CC[C@@H](c2ccnc3ccc(F)cc32)CC1` (stereo partly specified), the Activity is reported as 0%.

`C[C@@H](C(=O)Nc1ccc(Cl)c(OCCOCCNc2cccc3c2C(=O)N(C2CCC(=O)NC2=O)C3=O)c1)[C@H]1CC[C@@H](c2ccnc3ccc(F)cc32)CC1` (stereo partly specified) was tested, and the Activity was 66%.

`C[C@@H](C(=O)Nc1ccc(OC2CCN(CCCOCCOCCOc3cccc4c3C(=O)N(C3CCC(=O)NC3=O)C4=O)CC2)cc1)[C@H]1CC[C@@H](c2ccnc3ccc(F)cc32)CC1` (stereo partly specified) showed an Activity of 0%.

Work on `C[C@@H](C(=O)Nc1ccc(Cl)c(OCCCNc2cccc3c2C(=O)N(C2CCC(=O)NC2=O)C3=O)c1)[C@H]1CC[C@@H](c2ccnc3ccc(F)cc32)CC1` (stereo partly specified) yielded an Activity of 36%.

In the case of `C[C@@H](C(=O)Nc1ccc(OCCCCCCCCCCOc2cccc3c2C(=O)N(C2CCC(=O)NC2=O)C3=O)cc1)[C@H]1CC[C@@H](c2ccnc3ccc(F)cc32)CC1` (stereo partly specified), the Activity is reported as 0%.

In the case of `C[C@@H](C(=O)Nc1ccc(OC2CCN(C(=O)CCOCCOCCOc3cccc4c3C(=O)N(C3CCC(=O)NC3=O)C4=O)CC2)cc1)[C@H]1CC[C@@H](c2ccnc3ccc(F)cc32)CC1` (stereo partly specified), the Activity is reported as 80%.

For `C[C@@H](C(=O)Nc1ccc(Cl)c(OCCCCCCOc2cccc3c2C(=O)N(C2CCC(=O)NC2=O)C3=O)c1)[C@H]1CC[C@@H](c2ccnc3ccc(F)cc32)CC1` (stereo partly specified), the Activity was 0%.

For `C[C@@H](C(=O)Nc1ccc(Cl)c(OCCOCCOCCOc2cccc3c2C(=O)N(C2CCC(=O)NC2=O)C3=O)c1)[C@H]1CC[C@@H](c2ccnc3ccc(F)cc32)CC1` (stereo partly specified), the Activity was 88%.

In the case of `C[C@@H](C(=O)Nc1ccc(Cl)c(OCCOCCOCCOCCOCCOc2cccc3c2C(=O)N(C2CCC(=O)NC2=O)C3=O)c1)[C@H]1CC[C@@H](c2ccnc3ccc(F)cc32)CC1` (stereo partly specified), the Activity is reported as 0%.

For `C[C@@H](C(=O)Nc1ccc(OCCCCNc2cccc3c2C(=O)N(C2CCC(=O)NC2=O)C3=O)cc1)[C@H]1CC[C@@H](c2ccnc3ccc(F)cc32)CC1` (stereo partly specified), the Activity was 0%.

Compound `C[C@@H](C(=O)Nc1ccc(Cl)c(OCCOCCNC(=O)COc2cccc3c2C(=O)N(C2CCC(=O)NC2=O)C3=O)c1)[C@H]1CC[C@@H](c2ccnc3ccc(F)cc32)CC1` (stereo partly specified) has an Activity of 8%.

`C[C@@H](C(=O)Nc1ccc(OC2CN(C(=O)CCOCCNc3cccc4c3C(=O)N(C3CCC(=O)NC3=O)C4=O)C2)cc1)[C@H]1CC[C@@H](c2ccnc3ccc(F)cc32)CC1` (stereo partly specified) gave an Activity of 90%.

`C[C@@H](C(=O)Nc1ccc(OCCOCCOCCOCCOCCOCCNC(=O)COc2cccc3c2C(=O)N(C2CCC(=O)NC2=O)C3=O)cc1)[C@H]1CC[C@@H](c2ccnc3ccc(F)cc32)CC1` (stereo partly specified) was tested, and the Activity was 46%.

`C[C@@H](C(=O)Nc1ccc(OC2CN(C(=O)CCOCCOc3cccc4c3C(=O)N(C3CCC(=O)NC3=O)C4=O)C2)cc1)[C@H]1CC[C@@H](c2ccnc3ccc(F)cc32)CC1` (stereo partly specified) showed an Activity of 86%.

`C[C@@H](C(=O)Nc1ccc(Cl)c(OCCCCCCCCCNC(=O)COc2cccc3c2C(=O)N(C2CCC(=O)NC2=O)C3=O)c1)[C@H]1CC[C@@H](c2ccnc3ccc(F)cc32)CC1` (stereo partly specified) gave an Activity of 0%.
